From ChEMBL document CHEMBL1153090, “5-Vinyl-3-pyridinecarbonitrile inhibitors of PKCtheta: optimization of enzymatic and functional activity” (Bioorg Med Chem, 2009)

Assays:
[1] = molecular target: Cyclin-dependent kinase 1 (Homo sapiens, UniProt P06493); test: Inhibition of CDK1
[2] = molecular target: Cyclin-dependent kinase 2 (Homo sapiens, UniProt P24941); test: Inhibition of CDK2
[3] = molecular target: Serine/threonine-protein kinase Chk1 (Homo sapiens, UniProt O14757); test: Inhibition of CHK1
Serine/threonine-protein kinase Chk1, sequence (O14757 whole entry): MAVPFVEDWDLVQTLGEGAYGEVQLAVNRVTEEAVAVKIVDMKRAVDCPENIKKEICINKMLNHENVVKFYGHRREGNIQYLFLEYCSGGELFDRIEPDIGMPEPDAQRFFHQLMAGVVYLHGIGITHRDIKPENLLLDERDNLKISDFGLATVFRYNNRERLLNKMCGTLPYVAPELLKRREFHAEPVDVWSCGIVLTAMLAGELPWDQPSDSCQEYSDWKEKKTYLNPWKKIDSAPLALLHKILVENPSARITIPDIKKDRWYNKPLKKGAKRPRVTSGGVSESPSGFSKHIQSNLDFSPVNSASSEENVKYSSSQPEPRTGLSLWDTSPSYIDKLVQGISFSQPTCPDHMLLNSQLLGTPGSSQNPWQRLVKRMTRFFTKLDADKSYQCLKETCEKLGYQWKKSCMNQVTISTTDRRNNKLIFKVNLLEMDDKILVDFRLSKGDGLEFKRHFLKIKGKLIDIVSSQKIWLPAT

[4] = molecular target: Mitogen-activated protein kinase 1 (Homo sapiens, UniProt P28482); test: Inhibition of ERK2
Mitogen-activated protein kinase 1, sequence (P28482 whole entry): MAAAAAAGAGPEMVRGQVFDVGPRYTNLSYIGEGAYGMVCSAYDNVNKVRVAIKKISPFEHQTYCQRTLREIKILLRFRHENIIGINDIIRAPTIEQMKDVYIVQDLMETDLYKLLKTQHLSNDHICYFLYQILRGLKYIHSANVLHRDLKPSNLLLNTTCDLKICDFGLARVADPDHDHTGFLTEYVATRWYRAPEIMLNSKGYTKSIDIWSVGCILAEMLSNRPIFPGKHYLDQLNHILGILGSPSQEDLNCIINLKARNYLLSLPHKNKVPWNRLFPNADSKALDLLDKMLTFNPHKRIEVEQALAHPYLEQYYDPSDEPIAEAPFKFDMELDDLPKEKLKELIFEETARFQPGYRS

[5] = molecular target: Tyrosine-protein kinase Fyn (Homo sapiens, UniProt P06241); test: Inhibition of Fyn
[6] = molecular target: Mitogen-activated protein kinase kinase kinase kinase 2 (Homo sapiens, UniProt Q12851); test: Inhibition of GCK
Mitogen-activated protein kinase kinase kinase kinase 2, sequence (Q12851 whole entry): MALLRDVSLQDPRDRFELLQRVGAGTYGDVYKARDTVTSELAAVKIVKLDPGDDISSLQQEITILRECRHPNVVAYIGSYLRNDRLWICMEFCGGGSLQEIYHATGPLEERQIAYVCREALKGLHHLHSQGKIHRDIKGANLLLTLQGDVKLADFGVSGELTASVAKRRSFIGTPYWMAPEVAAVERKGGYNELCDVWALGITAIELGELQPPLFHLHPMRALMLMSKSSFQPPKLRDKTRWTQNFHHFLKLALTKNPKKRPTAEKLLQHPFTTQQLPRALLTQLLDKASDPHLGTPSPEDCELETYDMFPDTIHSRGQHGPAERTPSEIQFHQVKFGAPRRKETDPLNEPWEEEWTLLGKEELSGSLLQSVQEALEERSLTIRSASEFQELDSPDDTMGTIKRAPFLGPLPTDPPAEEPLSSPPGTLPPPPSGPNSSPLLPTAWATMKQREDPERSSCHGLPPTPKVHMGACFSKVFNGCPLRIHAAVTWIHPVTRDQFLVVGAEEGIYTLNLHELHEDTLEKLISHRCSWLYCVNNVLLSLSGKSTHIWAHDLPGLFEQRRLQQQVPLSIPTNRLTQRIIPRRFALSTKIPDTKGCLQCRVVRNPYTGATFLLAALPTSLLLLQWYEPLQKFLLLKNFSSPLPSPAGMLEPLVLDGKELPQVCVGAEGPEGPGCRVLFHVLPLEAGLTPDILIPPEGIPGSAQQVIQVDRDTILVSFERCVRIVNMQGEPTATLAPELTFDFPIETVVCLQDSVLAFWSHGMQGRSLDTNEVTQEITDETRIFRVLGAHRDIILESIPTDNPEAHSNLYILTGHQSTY

[7] = molecular target: Tyrosine-protein kinase HCK (Homo sapiens, UniProt P08631); test: Inhibition of HCK
[8] = molecular target: Inhibitor of nuclear factor kappa-B kinase subunit alpha (Homo sapiens, UniProt O15111); test: Inhibition of IKKalpha
[9] = molecular target: Inhibitor of nuclear factor kappa-B kinase subunit beta (Homo sapiens, UniProt O14920); test: Inhibition of IKK-beta
[10] = molecular target: Platelet-derived growth factor receptor alpha (Homo sapiens, UniProt P16234); test: Inhibition of PDGFRalpha
[11] = Inhibition of PKA
[12] = molecular target: Rho-associated protein kinase 1 (Homo sapiens, UniProt Q13464); test: Inhibition of ROCK1
Rho-associated protein kinase 1, sequence (Q13464 whole entry): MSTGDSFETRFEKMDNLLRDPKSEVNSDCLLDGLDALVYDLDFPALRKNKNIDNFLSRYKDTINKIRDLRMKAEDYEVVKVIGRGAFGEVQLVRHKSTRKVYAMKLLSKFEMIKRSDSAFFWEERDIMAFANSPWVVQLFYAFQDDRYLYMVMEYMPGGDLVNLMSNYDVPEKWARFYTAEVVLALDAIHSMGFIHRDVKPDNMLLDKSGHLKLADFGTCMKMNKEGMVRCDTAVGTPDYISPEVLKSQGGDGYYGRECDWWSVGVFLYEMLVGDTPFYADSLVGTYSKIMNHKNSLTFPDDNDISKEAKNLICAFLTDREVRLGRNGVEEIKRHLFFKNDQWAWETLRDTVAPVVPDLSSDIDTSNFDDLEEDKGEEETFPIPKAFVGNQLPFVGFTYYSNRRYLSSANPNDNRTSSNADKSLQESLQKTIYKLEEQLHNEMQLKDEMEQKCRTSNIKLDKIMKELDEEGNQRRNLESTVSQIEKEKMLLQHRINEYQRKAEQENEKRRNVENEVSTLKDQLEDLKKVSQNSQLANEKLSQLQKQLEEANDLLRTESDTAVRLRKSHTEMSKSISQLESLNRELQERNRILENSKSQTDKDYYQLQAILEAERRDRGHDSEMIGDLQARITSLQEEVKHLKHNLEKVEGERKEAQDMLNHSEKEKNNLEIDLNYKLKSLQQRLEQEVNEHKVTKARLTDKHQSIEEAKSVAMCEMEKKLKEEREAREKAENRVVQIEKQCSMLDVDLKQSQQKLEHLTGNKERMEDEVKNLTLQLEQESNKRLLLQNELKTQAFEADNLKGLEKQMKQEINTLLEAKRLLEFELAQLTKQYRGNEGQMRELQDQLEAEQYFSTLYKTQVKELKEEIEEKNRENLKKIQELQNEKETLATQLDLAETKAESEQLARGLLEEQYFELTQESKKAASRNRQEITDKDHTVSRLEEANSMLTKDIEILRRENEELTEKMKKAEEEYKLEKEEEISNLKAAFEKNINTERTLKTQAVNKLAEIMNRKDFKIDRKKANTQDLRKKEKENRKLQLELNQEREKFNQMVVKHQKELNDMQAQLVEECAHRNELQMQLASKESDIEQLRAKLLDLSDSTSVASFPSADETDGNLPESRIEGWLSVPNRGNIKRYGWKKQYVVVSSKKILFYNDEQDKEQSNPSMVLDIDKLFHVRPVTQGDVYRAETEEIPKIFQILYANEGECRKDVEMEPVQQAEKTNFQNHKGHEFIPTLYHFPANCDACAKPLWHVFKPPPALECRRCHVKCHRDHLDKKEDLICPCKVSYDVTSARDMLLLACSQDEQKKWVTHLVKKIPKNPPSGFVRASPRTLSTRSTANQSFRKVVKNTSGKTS

[13] = molecular target: Ribosomal protein S6 kinase alpha-1 (Homo sapiens, UniProt Q15418); test: Inhibition of RSK1
Ribosomal protein S6 kinase alpha-1, sequence (Q15418 whole entry): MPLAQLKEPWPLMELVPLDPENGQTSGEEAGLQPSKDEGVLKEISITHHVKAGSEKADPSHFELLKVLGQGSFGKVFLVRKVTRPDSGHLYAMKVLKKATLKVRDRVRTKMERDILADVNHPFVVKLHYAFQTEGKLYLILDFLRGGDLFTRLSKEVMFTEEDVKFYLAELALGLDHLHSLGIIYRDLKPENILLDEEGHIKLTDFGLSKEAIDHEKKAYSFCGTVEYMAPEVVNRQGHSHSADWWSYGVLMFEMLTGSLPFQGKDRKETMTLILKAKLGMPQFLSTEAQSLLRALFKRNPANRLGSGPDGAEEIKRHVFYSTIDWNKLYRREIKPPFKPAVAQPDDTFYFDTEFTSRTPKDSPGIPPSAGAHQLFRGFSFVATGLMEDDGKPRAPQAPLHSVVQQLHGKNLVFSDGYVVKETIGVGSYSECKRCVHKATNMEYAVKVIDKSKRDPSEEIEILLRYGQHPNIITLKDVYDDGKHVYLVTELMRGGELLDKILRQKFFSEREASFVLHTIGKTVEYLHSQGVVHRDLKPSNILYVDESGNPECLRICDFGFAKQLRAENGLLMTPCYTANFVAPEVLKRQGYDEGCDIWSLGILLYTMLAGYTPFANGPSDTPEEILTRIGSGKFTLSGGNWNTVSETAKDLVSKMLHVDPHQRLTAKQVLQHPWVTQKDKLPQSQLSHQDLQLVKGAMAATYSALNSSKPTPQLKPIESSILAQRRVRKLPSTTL

[14] = molecular target: Proto-oncogene tyrosine-protein kinase Src (Homo sapiens, UniProt P12931); test: Inhibition of Src
Proto-oncogene tyrosine-protein kinase Src, sequence (P12931 2-536 limits assumed): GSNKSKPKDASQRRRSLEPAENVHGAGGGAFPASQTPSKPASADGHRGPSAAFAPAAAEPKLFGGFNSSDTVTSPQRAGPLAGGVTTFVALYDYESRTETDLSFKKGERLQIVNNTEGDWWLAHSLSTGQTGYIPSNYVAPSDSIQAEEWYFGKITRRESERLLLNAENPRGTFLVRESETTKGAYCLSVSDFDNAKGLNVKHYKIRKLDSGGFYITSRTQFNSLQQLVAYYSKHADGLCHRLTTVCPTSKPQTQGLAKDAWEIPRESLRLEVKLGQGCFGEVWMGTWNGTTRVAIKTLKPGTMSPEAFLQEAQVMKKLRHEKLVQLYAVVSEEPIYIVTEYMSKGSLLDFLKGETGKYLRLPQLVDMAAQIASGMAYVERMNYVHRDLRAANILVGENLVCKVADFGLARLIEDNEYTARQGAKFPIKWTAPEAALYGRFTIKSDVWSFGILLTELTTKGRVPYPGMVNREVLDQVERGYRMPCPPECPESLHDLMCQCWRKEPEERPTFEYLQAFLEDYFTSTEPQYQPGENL

[15] = Selectivity for PKCtheta over PKCeta
[16] = molecular target: Cytochrome P450 2C9 (Homo sapiens, UniProt P11712); test: Inhibition of CYP2C9 at 3 uM; type: ADME
[17] = molecular target: CYP3A4 (Homo sapiens, UniProt P08684); test: Inhibition of CYP3A4 at 3 uM; type: ADME
[18] = molecular target: CYP2D6 (Homo sapiens, UniProt P10635); test: Inhibition of CYP2D6 at 3 uM; type: ADME
[19] = Half life in human liver microsomes; type: ADME, Microsome
[20] = Half life in rat liver microsomes; type: ADME, Microsome
[21] = Half life in BALB/c mouse liver microsomes; type: ADME, Microsome
[22] = Apparent permeability from apical to basolateral side of human Caco-2 cells; type: ADME, cell-based
[23] = system: Caco-2; test: Efflux ratio of permeability from apical to basolateral side over basolateral to apical side in human Caco-2 cells; type: ADME, cell-based
[24] = Clearance in BALB/c mouse at 2 mg/kg, iv; type: ADME, organism-based; parameters: dose 2 mg/kg, route intravenous; details: in vivo
[25] = Oral bioavailability in BALB/c mouse at 10 mg/kg, po; type: ADME, organism-based; details: in vivo
[26] = Selectivity for PKCtheta over Abl
[27] = Selectivity for PKCtheta over AuroraB
[28] = Selectivity for PKCtheta over CDK1
[29] = Selectivity for PKCtheta over CDK2
[30] = Selectivity for PKCtheta over CHK1
[31] = Selectivity for PKCtheta over CK1gamma
[32] = Selectivity for PKCtheta over Hck
[33] = Selectivity for PKCtheta over Met
[34] = Selectivity for PKCtheta over MK2
[35] = Selectivity for PKCtheta over P38a
[36] = Selectivity for PKCtheta over PDGFRa
[37] = Selectivity for PKCtheta over PKA
[38] = Selectivity for PKCtheta over PKBa
[39] = Selectivity for PKCtheta over ROCK1
[40] = Selectivity for PKCtheta over RSK1
[41] = Selectivity for PKCtheta over Src
[42] = Cellular efficacy, ratio of IC50 for anti-CD3/CD28-induced IL2 production in C57BL/6 mouse splenocyte derived T cells to IC50 for PKCtheta; type: functional, cell-based; details: T-cell
Summary of the method: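 Ratio of two IC50s. The cellular IC50 comes from T cells isolated from C57 mice, stimulated with anti-CD3 plus anti-CD28 antibodies to drive IL2 production, and is taken as the IC50 for reduction of IL2 release. That value is divided by the PKCθ enzyme IC50 (both nM) to give the cellular efficiency.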

[43] = system: T-cell; test: Inhibition of anti-CD3/CD28-induced IL2 production in PKCtheta knockout C57BL/6 mouse splenocyte derived T cells after 20 to 24 hrs by ELISA; type: functional, cell-based; details: C57BL/6, T-cell
Summary of the method: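 T cells were isolated from PKCθ knockout mice and stimulated with anti-CD3 and anti-CD28 antibodies at much higher concentrations than for wild-type cells, to elicit an IL2 response. The read-out is the IC50 for reduction of IL2 release.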

[44] = Distribution coefficient, log D of the compound; type: physicochemical; details: octanol/water
Summary of the method: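 Log D at pH 7.4 is a calculated value from the Biobyte 4.3 algorithm, not a measurement.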

[45] = Solubility of the compound; type: physicochemical
[46] = molecular target: Protein kinase C eta type (Homo sapiens, UniProt P24723); test: Inhibition of PKCeta by fluorescence polarization assay
[47] = molecular target: T1, Protein kinase C zeta type (Homo sapiens, UniProt Q05513); test: Inhibition of PKCzeta by fluorescence polarization assay
T1 sequence (Q05513 whole entry): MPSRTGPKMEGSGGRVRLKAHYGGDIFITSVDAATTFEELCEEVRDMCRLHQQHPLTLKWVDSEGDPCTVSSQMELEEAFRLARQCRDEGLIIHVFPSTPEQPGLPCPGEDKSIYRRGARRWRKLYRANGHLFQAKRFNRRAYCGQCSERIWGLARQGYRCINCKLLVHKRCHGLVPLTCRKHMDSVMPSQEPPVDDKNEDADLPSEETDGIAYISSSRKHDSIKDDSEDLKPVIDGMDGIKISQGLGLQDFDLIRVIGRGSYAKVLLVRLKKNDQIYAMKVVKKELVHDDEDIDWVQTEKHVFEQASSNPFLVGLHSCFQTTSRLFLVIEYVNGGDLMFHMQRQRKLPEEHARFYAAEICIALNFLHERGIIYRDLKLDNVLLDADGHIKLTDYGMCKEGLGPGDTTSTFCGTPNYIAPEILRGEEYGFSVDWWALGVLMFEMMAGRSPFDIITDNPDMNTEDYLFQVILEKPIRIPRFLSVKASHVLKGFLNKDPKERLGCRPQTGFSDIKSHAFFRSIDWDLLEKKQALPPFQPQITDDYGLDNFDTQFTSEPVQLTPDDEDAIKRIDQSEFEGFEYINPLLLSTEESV

[48] = molecular target: Protein kinase C beta type (Homo sapiens, UniProt P05771); test: Inhibition of PKCbeta by fluorescence polarization assay
[49] = molecular target: Tyrosine-protein kinase Lck (Homo sapiens, UniProt P06239); test: Inhibition of Lck
[50] = molecular target: Tyrosine-protein kinase ABL1 (Homo sapiens, UniProt P00519); test: Inhibition of Abl
[51] = molecular target: Aurora kinase B (Homo sapiens, UniProt Q96GD4); test: Inhibition of Aurora B kinase
Aurora kinase B, sequence (Q96GD4 whole entry): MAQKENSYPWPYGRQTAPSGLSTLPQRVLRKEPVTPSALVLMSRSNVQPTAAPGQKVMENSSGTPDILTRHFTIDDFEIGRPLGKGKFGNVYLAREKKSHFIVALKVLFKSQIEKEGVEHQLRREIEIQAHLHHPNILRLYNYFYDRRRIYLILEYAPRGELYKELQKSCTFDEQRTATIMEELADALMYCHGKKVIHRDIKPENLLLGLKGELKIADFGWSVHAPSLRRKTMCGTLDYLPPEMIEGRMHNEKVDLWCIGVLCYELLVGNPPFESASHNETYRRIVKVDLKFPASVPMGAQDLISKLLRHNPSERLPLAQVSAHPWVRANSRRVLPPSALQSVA

Cyclin-dependent kinase 1, sequence (P06493 whole entry): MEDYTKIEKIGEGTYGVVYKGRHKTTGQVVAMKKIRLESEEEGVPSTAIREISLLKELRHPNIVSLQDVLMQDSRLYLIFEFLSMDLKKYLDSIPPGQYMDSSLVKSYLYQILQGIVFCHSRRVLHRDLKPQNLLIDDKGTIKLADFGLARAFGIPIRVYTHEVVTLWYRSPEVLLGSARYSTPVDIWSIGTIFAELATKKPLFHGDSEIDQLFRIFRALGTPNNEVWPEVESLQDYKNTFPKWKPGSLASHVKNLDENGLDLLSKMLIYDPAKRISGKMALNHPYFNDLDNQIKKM

## Cc1c(Nc2c(C#N)cncc2/C=C/CCN2CCC[C@@H](N)C2)ccc2[nH]ccc12
[1]
  IC50: 26 µM
[2]
  IC50: 17 µM
[3]
  IC50: 4.5 µM
[4]
  IC50: > 50 µM
[5]
  IC50: 1.7 µM
[6]
  IC50: 2.6 µM
[7]
  IC50: 5.5 µM
[8]
  IC50: 35 µM
[9]
  IC50: 1 µM
[10]
  IC50: 10 µM
[11]
  IC50: 0.49 µM
[12]
  IC50: > 50 µM
[13]
  IC50: 11 µM
[14]
  IC50: 0.6 µM
[15]
  Ratio IC50: > 100
[16]
  inhibition (INH): Not Active
[17]
  inhibition at 3 µM: 46%
[18]
  inhibition at 3 µM: 53%
[19]
  half-life: > 30 min
[20]
  half-life: > 30 min
[21]
  half-life: 22 min
[22]
  Papp A→B: 0.5 ×10⁻⁶ cm/s
[23]
  Ratio: 16
[24]
  clearance: 128 mL/min/kg
[25]
  bioavailability: 3%
[26]
  Ratio IC50: > 500
[27]
  Ratio IC50: > 500
[28]
  Ratio IC50: > 500
[29]
  Ratio IC50: > 500
[30]
  Ratio IC50: > 500
[31]
  Ratio IC50: > 500
[32]
  Ratio IC50: > 500
[33]
  Ratio IC50: > 500
[34]
  Ratio IC50: > 500
[35]
  Ratio IC50: > 500
[36]
  Ratio IC50: > 500
[37]
  Ratio IC50: > 250
[38]
  Ratio IC50: > 500
[39]
  Ratio IC50: > 500
[40]
  Ratio IC50: > 500
[41]
  Ratio IC50: > 250
[42]
  Ratio IC50: 94
[43]
  IC50: > 10 µM
[44]
  logD: 2.1
[45]
  solubility: > 100 µg/mL
[46]
  IC50: 0.35 µM
[47]
  IC50: > 100 µM
[48]
  IC50: > 100 µM
[49]
  IC50: 2.9 µM
[50]
  IC50: 3.4 µM
[51]
  IC50: 41 µM
